Read-outs that look alike come from different tables or passages of the source.
Experiments:
MATE1 = settings: read-out: IC50, MATE1; cited from earlier work
[1] = cited from earlier work
[2] = previously characterized; cited from earlier work
[3] = system: serum phosphate concentration; assay: Exposure-response Emax model of serum phosphate change from baseline; parameters: species or system human; settings: in vivo
How it was run: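 Serum phosphate was measured in serum chemistry in 300 pooled monotherapy patients from FIGHT‑101, ‑102 and ‑202. The change from baseline was the mean of C1D8 and C1D15. A three‑parameter Emax nonlinear model related this change to model‑derived AUCss, with baseline serum phosphate as a covariate. Parameters were the maximum change (Emax) and the exposure giving 50% of the maximum increase.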

[4] = previously characterized; cited from earlier work; remark: listed apart in the source
[5] = Simulated steady-state exposure; settings: human, plasma, oral, 13.5 mg
How it was run: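 Each patient's dense steady‑state post hoc concentration‑time profile was simulated from the updated population PK model. Cmax,ss, Cmin,ss and AUCss were then derived by noncompartmental methods, with oral once‑daily dosing of 13.5 mg.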

[6] = system: patients with CCA with FGFR2 fusions/re‐arrangements; settings: for Median PFS: 13.5 mg once daily
OCT2 = settings: read-out: IC50, OCT2; cited from earlier work
Population PK analysis = assay type: in vivo, human
How it was run: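 A prior two‑compartment NONMEM model was refined, keeping its interindividual random effects. Covariates were tested on CL/F, Vc/F (age, body weight), Vp/F (body weight) and Ka (sex, fasting, PPI, H2B). Selection used stepwise forward addition (p 0.05) and backward elimination (p 0.005) by likelihood ratio test. Evaluation used nonparametric bootstrap and prediction‑corrected VPC.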

[7] = system: serum creatinine concentration; assay: Exposure-response Emax model of serum creatinine percent change from baseline; assay type: in vivo, human
How it was run: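 Serum creatinine was measured in routine serum chemistry in 300 pooled monotherapy patients from FIGHT‑101, FIGHT‑102 and FIGHT‑202, using the mean of C1D8 and C1D15. A three‑parameter Emax nonlinear model related percent change from baseline to AUCss. Emax is the maximum change, with a half‑maximal exposure term. For prediction, AUCss was the mean post hoc value at 13.5 mg q.d. and was dose‑scaled for 6, 9 and 20 mg.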

[8] = FIGHT-106, healthy participants, 13.5 mg
[9] = covariate effect, final population PK model

- AUC [5]: 2.85 µM·h
- Reduction in K a with use of PPI (Population PK analysis; concomitant PPI vs no PPI): 62%
- H2B antagonist on D1 (Population PK analysis; [9]): −33.4%
- Male sex on CL/F (Population PK analysis; [9]): 26.2%
- Male sex on K a (Population PK analysis; [9]): −58.3%
- PPI on K a (Population PK analysis; [9]): −62.0%
- Phosphate binder on CL/F (Population PK analysis; [9]): −15.5%
- D1 (duration of zero-order drug release), population mean (Population PK analysis; final population PK model): 0.810 h
- K a (absorption rate constant), population mean (Population PK analysis; final population PK model): 3.67 h⁻¹
- CL/F (apparent clearance), population mean (Population PK analysis; final population PK model, 467 participants): 10.7 L/h
- Higher CL/F in men compared with women (Population PK analysis; human, in vivo): 26.2%
- Lower K a in men compared with women (Population PK analysis; human, in vivo): 58.3%
- Reduction in D1 with use of H2B (Population PK analysis; human, in vivo): 33.4%
- Vd/F (Population PK analysis; human, plasma, oral): 118 L
- Reduction in CL/F with use of phosphate-binding agents (Population PK analysis; users vs nonusers): 15.5%
- Estimated percentage change from baseline in serum creatinine concentration ([7]; 6 mg, dose-scaled mean post hoc AUCss): 14.2%
- Estimated percentage change from baseline in serum creatinine concentration ([7]; 9 mg, dose-scaled mean post hoc AUCss): 18.3%
- Estimated percentage change from baseline in serum creatinine concentration ([7]; 13.5 mg q.d., mean post hoc AUCss): 22.7%
- Estimated percentage change from baseline in serum creatinine concentration ([7]; 20 mg, dose-scaled mean post hoc AUCss): 26.9%
SMILES: CCN1C(=O)N(c2c(F)c(OC)cc(OC)c2F)Cc2cnc3[nH]c(CN4CCOCC4)cc3c21 [pemigatinib]
- IC50 (MATE1): 1100 nM
- Increase in AUC on co-administration of the H2B ranitidine [1, 8]: 3%
- Reduction in C max on co-administration of the H2B ranitidine [1, 8]: 2%
- Effect of concomitant PPI esomeprazole on pemigatinib exposure ([1]; FIGHT-106): only a modest effect
- pH-dependent solubility [2]: poorly soluble at pH > 2
- Reduction from baseline per 1-mg/dL increase in baseline serum phosphate level [3]: less than or equal to 0.185 mg/dL
- Permeability [4]: high permeability
- Model predicted ORR ([6]; 6 mg, model on mean change from baseline in serum phosphate): 29.7%
- Model predicted ORR ([6]; 9 mg, model on mean change from baseline in serum phosphate): 41.4%
- Model predicted ORR ([6]; 13.5 mg, model on AUCss, mean AUCss 2850 h∙nM): 45.2%
- Model predicted ORR ([6]; 13.5 mg, model on mean change from baseline in serum phosphate): 47.1%
- Model predicted ORR ([6]; 20 mg, model on mean change from baseline in serum phosphate): 46.8%
- Median PFS ([6]; AUCss first quartile): 6.93 months
- Median PFS ([6]; AUCss fourth quartile): 7.03 months
- Median PFS ([6]; AUCss second quartile): 6.93 months
- Median PFS ([6]; AUCss third quartile): 9.20 months
- IC50 (OCT2): 75 nM
- Body weight on V c/F (Population PK analysis; [9]): 0.842%
- Body weight to V p/F (Population PK analysis; [9]): 1.13%
